Source: ChEMBL document CHEMBL1154697, “Design, synthesis and docking studies of new furobenzopyranones and pyranobenzopyranones as photoreagent towards DNA and as antimicrobial agents” (2010)

What was measured:
Assay type in all cases: functional
Bacillus subtilis [1] = assay: Antimicrobial activity against Bacillus subtilis pretreated 3 hrs before UV photosensitization measured after overnight reincubation under dark condition by agar plate disc diffusion method
Procedure, shortened: (§1)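 B. subtilis 18 h broth culture (0.02 ml) mixed into 10 ml liquefied nutrient agar (beef extract, peptone, K2HPO4, agar). Each dish carries a DMF disc and a xanthotoxin disc (10 mg/ml DMF). Test plates kept dark at 37 °C for 3 h for diffusion, then uncovered and exposed to 365 nm UV for 20 min. A duplicate plate left unirradiated in the incubator overnight. Inhibition zones measured.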

Escherichia coli = assay: Antibacterial activity against Escherichia coli at 50 mg/mL after 48 hrs by agar plate disc diffusion method; details: read-out: IZ
Procedure, shortened: (§2)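 Discs placed on nutrient agar plates (15 ml agar seeded with 0.2 mL of 18 h liquid culture of each organism); plates incubated 37 °C for 48 h, inhibition zone diameter read in mm around each disc. DMF-impregnated discs as solvent control; tetracycline (antibacterial) and amphotericin B (antifungal) references run concurrently.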

Staphylococcus aureus = assay: Antibacterial activity against Staphylococcus aureus at 50 mg/mL after 48 hrs by agar plate disc diffusion method; details: read-out: IZ; procedure, shortened: as §2
Bacillus subtilis [2] = assay: Antimicrobial activity against 20 mins UV photosensitized Bacillus subtilis measured after overnight reincubation under dark condition by agar plate disc diffusion method; procedure, shortened: as §1
Candida albicans = assay: Antifungal activity against Candida albicans at 50 mg/mL after 48 hrs by agar plate disc diffusion method; details: read-out: IZ; procedure, shortened: as §2

| Structure (SMILES) | inhibition zone (IZ) (Bacillus subtilis [1]) | zone of inhibition at 50000 µg/mL (Escherichia coli) | zone of inhibition at 50000 µg/mL (Staphylococcus aureus) | inhibition zone (IZ) (Bacillus subtilis [2]) | zone of inhibition at 50000 µg/mL (Candida albicans) |
| --- | --- | --- | --- | --- | --- |
| CN(C)[C@@H]1C(O)=C(C(N)=O)C(=O)[C@@]2(O)C(O)=C3C(=O)c4c(O)cccc4[C@@](C)(O)[C@H]3C[C@@H]12 [TETRACYCLINE] | 30 millimeter | 34 mm | 36 mm |  |  |
| Cc1c(C(=O)NNC(=S)NCc2ccccc2)c(=O)oc2ccc3c(-c4ccccc4)cc(=O)oc3c12 | 18 millimeter | 20 mm | 30 mm | 22 millimeter |  |
| COc1c2occc2c(OC)c2c(C)c(-c3nnc(S)n3Cc3ccccc3)c(=O)oc12 |  |  |  | 11 millimeter |  |
| Cc1c(-c2nnc(S)n2Cc2ccccc2)c(=O)oc2ccc3c(-c4ccccc4)cc(=O)oc3c12 |  |  |  | 12 millimeter |  |
| COc1c2occc2c(OC)c2c(C)c(C(=O)NNC(=S)NCc3ccccc3)c(=O)oc12 | 10 millimeter |  |  | 12 millimeter |  |
| COc1c2occc2c(OC)c2c(C)c(C(=O)NN)c(=O)oc12 | 12 millimeter | 18 mm |  | 14 millimeter |  |
| C[C@@H]1[C@H](O)[C@@H](C)/C=C/C=C/C=C/C=C/C=C/C=C/C=C/[C@H](O[C@@H]2O[C@H](C)[C@@H](O)[C@H](N)[C@@H]2O)C[C@@H]2O[C@](O)(C[C@@H](O)C[C@@H](O)[C@H](O)CC[C@@H](O)C[C@@H](O)CC(=O)O[C@H]1C)C[C@H](O)[C@H]2C(=O)O [AMPHOTERICIN B] |  |  |  |  | 30 mm |
| COc1c2occc2cc2ccc(=O)oc12 [METHOXSALEN] |  |  |  | 12 millimeter |  |
